Laboratory results from ChEMBL document CHEMBL4270615, “Design, synthesis and biological evaluation of novel thiazolidinedione derivatives as irreversible allosteric IKK-β modulators” (Eur J Med Chem, 2018).
Activity calls are given as the source filed them. The rule behind the calls is not given here.

Tests used:
[1] = molecular target: T1, Inhibitor of nuclear factor kappa-B kinase subunit beta (Homo sapiens) (UniProt O14920); assay: Inhibition of IKKbeta (unknown origin) at 10 uM using IkappaBalpha-derived 5FAMGRHDSGLDSMK-NH2 as substrate preincubated for 10 mins followed by substrate addition measured after 2 hrs by IMAP based TR-FRET assay relative to control
T1 sequence (whole entry): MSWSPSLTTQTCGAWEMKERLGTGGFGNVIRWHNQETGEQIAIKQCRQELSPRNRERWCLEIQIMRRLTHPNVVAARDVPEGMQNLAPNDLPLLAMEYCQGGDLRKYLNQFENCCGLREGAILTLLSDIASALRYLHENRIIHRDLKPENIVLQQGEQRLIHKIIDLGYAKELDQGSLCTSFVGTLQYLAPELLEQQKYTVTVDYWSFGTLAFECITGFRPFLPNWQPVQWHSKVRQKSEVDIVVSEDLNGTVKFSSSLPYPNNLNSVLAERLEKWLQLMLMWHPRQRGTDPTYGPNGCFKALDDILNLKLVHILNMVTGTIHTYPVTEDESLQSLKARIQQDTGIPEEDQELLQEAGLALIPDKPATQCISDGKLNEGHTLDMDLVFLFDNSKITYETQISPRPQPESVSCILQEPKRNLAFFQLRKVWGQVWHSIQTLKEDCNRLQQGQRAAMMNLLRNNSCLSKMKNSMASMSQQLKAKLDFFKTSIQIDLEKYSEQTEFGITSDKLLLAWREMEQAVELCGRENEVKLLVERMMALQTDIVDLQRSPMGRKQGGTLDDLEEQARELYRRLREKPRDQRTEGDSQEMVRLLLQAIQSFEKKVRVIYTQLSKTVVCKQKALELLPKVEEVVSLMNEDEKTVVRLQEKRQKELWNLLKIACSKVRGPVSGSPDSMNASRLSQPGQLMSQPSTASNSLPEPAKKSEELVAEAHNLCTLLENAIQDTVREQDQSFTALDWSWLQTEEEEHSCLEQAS
Procedure, shortened: (§1)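 Recombinant IKK2 at 0.5 µg/mL in 10 mM Tris-HCl pH 7.2, 10 mM MgCl2, 0.05% NaN3, 1 mM DTT, 0.01% Tween-20. Compound preincubated with enzyme for 10 min, then 1 μM 5-FAM IκBα peptide and 3 μM ATP added; reaction at room temperature for 2 h. IMAP binding reagent (1:600) plus terbium donor (1:400) added 15 h before the TR-FRET read. Percent inhibition measured at 10 µM.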

[2] = molecular target: T2, Inhibitor of nuclear factor kappa-B kinase subunit beta (Homo sapiens, UniProt O14920); assay: Inhibition of IKKbeta (unknown origin) using IkappaBalpha-derived 5FAMGRHDSGLDSMK-NH2 as substrate preincubated for 10 mins followed by substrate addition measured after 2 hrs by IMAP based TR-FRET assay; procedure, shortened: as §1
T2 sequence (O14920 whole entry): T1 sequence (whole entry)

hERG (KCNH2) = hERG (KCNH2) (Homo sapiens, UniProt Q12809); assay: Inhibition of human ERG expressed in CHOK1 cells assessed as reduction in tail current at 100 uM and -80 holding potential after 100 to 200 secs by whole cell automated patch-clamp electrophysiology assay relative to control; type: ADME, cell-based; details: CHO-K1 cells expressing human ERG
Chain of hERG (KCNH2) (Q12809 whole entry, the tested form may be a part): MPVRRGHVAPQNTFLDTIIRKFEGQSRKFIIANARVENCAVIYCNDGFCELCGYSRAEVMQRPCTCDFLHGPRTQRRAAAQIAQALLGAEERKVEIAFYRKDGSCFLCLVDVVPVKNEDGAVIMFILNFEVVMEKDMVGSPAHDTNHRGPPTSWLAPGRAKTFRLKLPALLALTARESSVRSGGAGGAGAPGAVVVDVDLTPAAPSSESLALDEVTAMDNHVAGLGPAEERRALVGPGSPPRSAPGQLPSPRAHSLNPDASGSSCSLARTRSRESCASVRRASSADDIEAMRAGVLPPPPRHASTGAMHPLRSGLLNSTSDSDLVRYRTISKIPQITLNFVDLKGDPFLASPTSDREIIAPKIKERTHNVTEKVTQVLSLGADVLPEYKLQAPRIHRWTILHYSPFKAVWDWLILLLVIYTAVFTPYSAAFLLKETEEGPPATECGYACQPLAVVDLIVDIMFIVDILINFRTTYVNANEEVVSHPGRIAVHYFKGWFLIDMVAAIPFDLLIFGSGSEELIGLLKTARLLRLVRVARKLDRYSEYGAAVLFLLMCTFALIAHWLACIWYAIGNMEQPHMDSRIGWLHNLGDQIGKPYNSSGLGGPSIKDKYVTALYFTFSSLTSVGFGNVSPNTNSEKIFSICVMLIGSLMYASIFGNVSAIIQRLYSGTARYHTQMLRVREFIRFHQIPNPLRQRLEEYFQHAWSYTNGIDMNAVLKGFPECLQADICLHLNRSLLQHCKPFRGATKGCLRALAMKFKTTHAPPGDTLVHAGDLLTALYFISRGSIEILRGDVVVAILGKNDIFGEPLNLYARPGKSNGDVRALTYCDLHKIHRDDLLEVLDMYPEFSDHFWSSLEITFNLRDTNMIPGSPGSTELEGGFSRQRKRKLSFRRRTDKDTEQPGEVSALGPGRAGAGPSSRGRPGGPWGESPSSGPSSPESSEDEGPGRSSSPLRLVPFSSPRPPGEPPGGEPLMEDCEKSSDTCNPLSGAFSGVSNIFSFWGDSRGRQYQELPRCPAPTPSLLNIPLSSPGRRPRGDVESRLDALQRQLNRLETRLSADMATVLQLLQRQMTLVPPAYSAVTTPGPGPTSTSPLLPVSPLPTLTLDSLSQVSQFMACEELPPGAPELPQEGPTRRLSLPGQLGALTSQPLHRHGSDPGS
Procedure, shortened: (§2)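 CHO-K1 Tet-On hERG cells, with expression induced by doxycycline 5 μg/ml, recorded 20–32 h after induction. Whole-cell automated patch clamp used intracellular solution of 50 KCl, 60 KF, 10 NaCl, 2 MgCl2, 20 EGTA, 10 HEPES pH 7.2 (mM) and extracellular solution of 140 NaCl, 4 KCl, 2 CaCl2, 1 MgCl2, 5 glucose, 10 HEPES pH 7.4. Compound perfused for 100–200 s until tail-current block reached equilibrium. Percent inhibition taken at 100 μM.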

[3] = molecular target: T2, Inhibitor of nuclear factor kappa-B kinase subunit beta; assay: Inhibition of human IKKbeta using IKKtide as substrate after 20 mins by [gamma-33P]-ATP based radiometric assay
[4] = molecular target: Voltage-gated inwardly rectifying potassium channel KCNH2 (Homo sapiens, UniProt Q12809); assay: Inhibition of human ERG expressed in CHOK1 cells assessed as reduction in tail current at -80 holding potential after 100 to 200 secs by whole cell automated patch-clamp electrophysiology assay; type: ADME, cell-based; procedure, shortened: as §2
Chain of Voltage-gated inwardly rectifying potassium channel KCNH2 (Q12809 whole entry): as the sequence (Q12809 whole entry, the tested form may be a part) above

[5] = tested on: hERG (KCNH2) versus IKKbeta; assay: Safety index, ratio of compound IC50 for human ERG expressed in CHOK1 cells to IC50 for IKKbeta (unknown origin); type: toxicity, cell-based; details: CHO-K1 cells expressing human ERG, read-out: Ratio IC50
Procedure, shortened: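 Safety index calculated as hERG IC50 divided by IKK-β IC50.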

[6] = Cytotoxicity against LPS-treated mouse RAW264.7 cells assessed as decrease in cell viability after 24 hrs by MTT assay; type: cell-based; details: LPS-treated RAW264.7 cells
Procedure, shortened: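 RAW 264.7 cells seeded at 1×10^5 cells/mL, grown overnight, then exposed to samples for 24 h, with or without 1 μg/ml LPS. MTT added from a 5 mg/mL PBS stock for 4 h at 37 °C. Formazan dissolved in DMSO and absorbance read at 540 nm. IC80 is the concentration lowering viability to 80% in the presence of LPS.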

[7] = molecular target: T1, Inhibitor of nuclear factor kappa-B kinase subunit beta (Homo sapiens); assay: Irreversible inhibition of IKKbeta (unknown origin) at 0.001 to 30 uM using IkappaBalpha-derived 5FAMGRHDSGLDSMK-NH2 as substrate measured up to 60 mins
Procedure, shortened: (§3)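 Same IKK2 IMAP TR-FRET system (0.5 µg/mL enzyme, 1 μM peptide, 3 μM ATP, room temperature). Ten concentrations, 0.001–30 μM, with reactions run for 0, 20, 40 or 60 min instead of 2 h. Dose–response curves fitted at each time point. Kobs obtained from ln(% activity remaining) against time, then regressed nonlinearly against concentration.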

[8] = molecular target: T2, Inhibitor of nuclear factor kappa-B kinase subunit beta; assay: Irreversible inhibition of IKKbeta (unknown origin) using IkappaBalpha-derived 5FAMGRHDSGLDSMK-NH2 as substrate measured immediately; procedure, shortened: as §3
[9] = molecular target: T2, Inhibitor of nuclear factor kappa-B kinase subunit beta; assay: Irreversible inhibition of IKKbeta (unknown origin) using IkappaBalpha-derived 5FAMGRHDSGLDSMK-NH2 as substrate measured after 20 mins; procedure, shortened: as §3
[10] = molecular target: T2, Inhibitor of nuclear factor kappa-B kinase subunit beta; assay: Irreversible inhibition of IKKbeta (unknown origin) using IkappaBalpha-derived 5FAMGRHDSGLDSMK-NH2 as substrate measured after 40 mins; procedure, shortened: as §3
[11] = molecular target: T2, Inhibitor of nuclear factor kappa-B kinase subunit beta; assay: Irreversible inhibition of IKKbeta (unknown origin) using IkappaBalpha-derived 5FAMGRHDSGLDSMK-NH2 as substrate measured after 60 mins; procedure, shortened: as §3
RAW264.7 [12] = assay: Antiinflammatory activity against mouse RAW264.7 cells assessed as inhibition of LPS-induced TNFalpha production incubated for 1 hr followed by LPS addition measured after 24 hrs by ELISA; type: functional, cell-based
Procedure, shortened: (§4)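 RAW 264.7 macrophages (DMEM, 10% FBS, penicillin/streptomycin, 37 °C, 5% CO2) plated at 2×10^5 cells/mL and left overnight. Compounds at 1.5, 3 and 6 μM, or NS-398 as positive control, given for 1 h, then LPS (10 ng/mL) for 24 h. PGE2 and TNF-α in diluted culture medium quantified by ELISA. IC50 is the concentration halving the produced mediator.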

RAW264.7 [13] = assay: Antiinflammatory activity against mouse RAW264.7 cells assessed as inhibition of LPS-induced PGE2 production incubated for 1 hr followed by LPS addition measured after 24 hrs by ELISA; type: functional, cell-based; procedure, shortened: as §4

Compound: O=C(C1CC1)N1CCN(CCCCOc2ccc(N3C(=O)S/C(=C\c4ccc(Oc5ccc(Br)cc5)cc4)C3=O)cc2)CC1
- inhibition [1]: 52.4%
- IC50 [2]: 8600 nM
- inhibition at 100 µM (hERG (KCNH2)): 17.1%

Compound: O=C(C1CC1)N1CCN(CCCCOc2ccc(N3C(=O)S/C(=C\c4ccc(Oc5ccc([N+](=O)[O-])cc5)cc4)C3=O)cc2)CC1
- inhibition [1]: 21.7%

Compound: CS(=O)(=O)N1CCN(CCCCOc2ccc(N3C(=O)S/C(=C\c4ccc(Oc5ccc([N+](=O)[O-])cc5)cc4)C3=O)cc2)CC1
- inhibition [1]: 0%

Compound: O=C1N/C(=N\c2ccc(O)cc2)S/C1=C\c1cc2ccccc2[nH]1
- IC50 [3]: 97.4 µM

Compound: O=C(C1CC1)N1CCN(CCCCOc2ccc(N3C(=O)S/C(=C\c4ccc(Oc5ccc(F)cc5)cc4)C3=O)cc2)CC1
- inhibition [1]: 21.2%

Compound: CS(=O)(=O)N1CCN(CCCCOc2ccc(N3C(=O)S/C(=C\c4ccc(Oc5ccc(Br)cc5)cc4)C3=O)cc2)CC1
- inhibition [1]: 3.3%

Compound: COCCCN1CCN(CCCCOc2ccc(N3C(=O)S/C(=C\c4ccc(Oc5ccc(Br)cc5)cc4)C3=O)cc2)CC1
- inhibition [1]: 0%

Compound: COCCN1CCN(CCCCOc2ccc(N3C(=O)S/C(=C\c4ccc(Oc5ccc(Br)cc5)cc4)C3=O)cc2)CC1
- inhibition [1]: 0%

Compound: COCCCN1CCN(CCCCOc2ccc(N3C(=O)S/C(=C\c4ccc(Oc5ccc([N+](=O)[O-])cc5)cc4)C3=O)cc2)CC1
- inhibition [1]: 9.4%

Compound: O=C1S/C(=C\c2ccc(Oc3ccc(Br)cc3)cc2)C(=O)N1c1ccc(OCCCCN2CCN(CC3CC3)CC2)cc1
- inhibition [1]: 60.8%
- IC50 [2]: 7900 nM
- inhibition at 100 µM (hERG (KCNH2)): 66.5%
- IC50 [4]: 27.5 µM
- selectivity ratio [5]: 3.5

Compound: O=C1S/C(=C\c2ccc(Oc3ccc(F)cc3)cc2)C(=O)N1c1ccc(OCCCN2CCN(CC3CC3)CC2)cc1
- inhibition [1]: 88.8%
- IC50 [2]: 1400 nM

Compound: COCCN1CCN(CCCCOc2ccc(N3C(=O)S/C(=C\c4ccc(Oc5ccc([N+](=O)[O-])cc5)cc4)C3=O)cc2)CC1
- inhibition [1]: 9.3%

Compound: O=C(C1CC1)N1CCN(CCCCOc2ccc(N3C(=O)S/C(=C\c4ccc(Oc5ccc(Cl)cc5)cc4)C3=O)cc2)CC1
- inhibition [1]: 17%

Compound: CS(=O)(=O)N1CCN(CCCCOc2ccc(N3C(=O)S/C(=C\c4ccc(Oc5ccc(F)cc5)cc4)C3=O)cc2)CC1
- inhibition [1]: 2.7%

Compound: O=C1S/C(=C\c2ccc(N3CCOCC3)c(Cl)c2)C(=O)N1c1ccc(OCCCN2CCN(CC3CC3)CC2)cc1
- IC80 at 24 h [6]: 2670 nM
- inhibition [1]: 90.7%
- IC50 [2]: 700 nM
- inhibition [7]: Active
- IC50 [8]: 372 nM
- IC50 [9]: 288 nM
- IC50 [10]: 251 nM
- IC50 [11]: 252 nM
- IC50 (RAW264.7 [12]): > 6 µM

Compound: Nc1nc(N)nc(-c2ccc(Oc3ccccc3N)cc2)n1
- IC50 [3]: 7.8 µM

Compound: O=C1S/C(=C\c2ccc(N3CCOCC3)c(Cl)c2)C(=O)N1c1ccc(OCCCCCN2CCN(CC3CC3)CC2)cc1
- IC80 at 24 h [6]: < 1500 nM
- inhibition [1]: 92.1%
- IC50 [2]: 900 nM
- Activity (RAW264.7 [13]): Dose-dependent effect
- IC50 (RAW264.7 [13]): > 6 µM

Compound: O=C1S/C(=C\c2ccc(Oc3ccc(Cl)cc3)cc2)C(=O)N1c1ccc(OCCCCN2CCN(CC3CC3)CC2)cc1
- inhibition [1]: 37.5%

Compound: O=C1S/C(=C\c2ccc(Oc3ccc(F)cc3)cc2)C(=O)N1c1ccc(OCCCCN2CCN(CC3CC3)CC2)cc1
- inhibition [1]: 85.7%
- IC50 [2]: 1700 nM
- inhibition at 100 µM (hERG (KCNH2)): 99.5%
- IC50 [4]: 3.4 µM
- selectivity ratio [5]: 2

Compound: O=C1S/C(=C\c2ccc(Oc3ccc([N+](=O)[O-])cc3)cc2)C(=O)N1c1ccc(OCCCCN2CCN(CC3CC3)CC2)cc1
- IC80 at 24 h [6]: > 6000 nM
- inhibition [1]: 85.6%
- IC50 [2]: 1500 nM
- Activity (RAW264.7 [13]): Dose-dependent effect
- IC50 (RAW264.7 [13]): > 6 µM
- IC50 (RAW264.7 [12]): 3.41 µM
- inhibition at 100 µM (hERG (KCNH2)): 61.2%
- IC50 [4]: 55.3 µM
- selectivity ratio [5]: 36.9

Compound: COCCN1CCN(CCCCOc2ccc(N3C(=O)S/C(=C\c4ccc(Oc5ccc(F)cc5)cc4)C3=O)cc2)CC1
- inhibition [1]: 1.6%

Compound: CS(=O)(=O)N1CCN(CCCCOc2ccc(N3C(=O)S/C(=C\c4ccc(Oc5ccc(Cl)cc5)cc4)C3=O)cc2)CC1
- inhibition [1]: 0.8%

Compound: COCCCN1CCN(CCCCOc2ccc(N3C(=O)S/C(=C\c4ccc(Oc5ccc(Cl)cc5)cc4)C3=O)cc2)CC1
- inhibition [1]: 1.6%

Compound: O=C1S/C(=C\c2ccc(Oc3ccc(F)cc3)cc2)C(=O)N1c1ccc(OCCCCCN2CCN(CC3CC3)CC2)cc1
- IC80 at 24 h [6]: > 6000 nM
- inhibition [1]: 92.8%
- IC50 [2]: 400 nM
- inhibition [7]: Active
- IC50 [8]: 1100 nM
- IC50 [9]: 340 nM
- IC50 [10]: 299 nM
- IC50 [11]: 240 nM
- Activity (RAW264.7 [13]): Dose-dependent effect
- IC50 (RAW264.7 [13]): > 6 µM
- IC50 (RAW264.7 [12]): 1.67 µM

Compound: COCCCN1CCN(CCCCOc2ccc(N3C(=O)S/C(=C\c4ccc(Oc5ccc(F)cc5)cc4)C3=O)cc2)CC1
- inhibition [1]: 0.7%

Compound: COCCN1CCN(CCCCOc2ccc(N3C(=O)S/C(=C\c4ccc(Oc5ccc(Cl)cc5)cc4)C3=O)cc2)CC1
- inhibition [1]: 1.7%
